From PubChem BioAssay
Hits are enriched below; roughly 3.5% of the tested compounds scored in any of these assays.
RGS4 block – human RGS4 inhibition. P49798. HEK293 M3R/RGS4 inducible, Fluo-4 calcium flux; active compounds read high; triggered by carbachol at its EC20. B-score at 10 µM. hit rate 0.45% among 310,000;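 active = B-score, a plate-corrected calcium signal, over three deviations above library mean, with baseline fluorescence within five deviations of library mean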;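 note: RGS4 expression induced by doxycycline in cells with stable M3 receptor; B-score is computed from the integrated fluorescence ratio over baseline after carbachol; higher B-score means a larger calcium signal and so more RGS4 inhibition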
Target sequence (P49798 whole entry, looked up): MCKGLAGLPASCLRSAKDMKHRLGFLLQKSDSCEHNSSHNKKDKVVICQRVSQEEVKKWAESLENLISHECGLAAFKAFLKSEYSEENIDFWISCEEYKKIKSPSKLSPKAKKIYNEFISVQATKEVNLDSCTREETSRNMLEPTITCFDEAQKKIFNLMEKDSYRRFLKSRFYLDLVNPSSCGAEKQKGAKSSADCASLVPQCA
MrgX1 antag – antagonists of human MrgX1 receptor | Q96LB2 | hit rate 1.3% among 310,000 | MRGX1-HEK293 calcium flux, Fluo-4, BAM8-22 antagonism; active compounds read low | B-score at 10 µM;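 active = calcium-response B-score plate-corrected more than 3 library SD below zero, starting fluorescence within 5 deviations, no agonist response on first addition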;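 note: peak minus trough fluorescence over baseline after final BAM8-22 challenge near maximal dose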
Target sequence (Q96LB2 whole entry, looked up): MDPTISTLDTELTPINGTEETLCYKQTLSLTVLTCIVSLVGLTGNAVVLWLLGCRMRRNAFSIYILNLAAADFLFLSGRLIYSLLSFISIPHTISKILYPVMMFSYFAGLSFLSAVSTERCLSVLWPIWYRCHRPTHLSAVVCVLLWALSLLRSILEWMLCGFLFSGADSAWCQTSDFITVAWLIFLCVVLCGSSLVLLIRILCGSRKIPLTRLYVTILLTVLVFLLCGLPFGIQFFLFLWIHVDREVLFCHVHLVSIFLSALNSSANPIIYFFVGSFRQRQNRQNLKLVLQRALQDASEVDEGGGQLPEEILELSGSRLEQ
RGS4 act – RGS4 potentiation or activation; HEK293 M3R/inducible RGS4, carbachol calcium flux Fluo4; active compounds read low; B-score at 10 µM; hit rate 0.92% among 310,000; AID 463111;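 active = B-score of the integrated calcium signal more than 4 SD below the library mean, with starting fluorescence not abnormally high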;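 note: negative B-score means reduced calcium response which marks RGS4 activation or potentiation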
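Material: Inducible-RGS4 HEK293 cells carrying M3 receptor; also added: carbachol at ECmax as muscarinic agonist stimulus; incubation: compound preincubation 20 min at room temperature before agonist; signal: Fluo4-AM (2 µM) calcium-flux fluorescence, kinetic read; measure: integrated calcium ratio converted to B score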
MrgX1 PAM – allosterically activates human MrgX1 receptor signaling; hit rate 0.63% among 310,000; MrgX1-HEK293, Fluo-4 calcium flux, FDSS; active compounds read high; AID 588675; Q96LB2; B-score at 10 µM;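 active = plate-corrected calcium response at least 3 library SD above typical, normal starting fluorescence, not activating the receptor alone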;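 note: compound read alongside a low EC10 to EC30 dose of BAM8-22 agonist; peak minus trough fluorescence over baseline measured at the second addition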
MrgX1 ag – agonists of human MrgX1 receptor; Q96LB2; MrgX1-HEK293 cells, Fluo-4 calcium fluorescence, agonist mode; active compounds read high; B-score at 10 µM; hit rate 0.44% among 310,000;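 active = calcium response B-score plate-corrected fluorescence ratio at least 3 library SD, with starting fluorescence B-score inside 5 SD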
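Test system: HEK293 cells stably expressing human MrgX1 receptor; Input: fifteen thousand cells per well; Dosing: compound delivered in addition one of three; Schedule: overnight seeding, then 1 h dark dye loading; Technique: Fluo-4 NW calcium fluorescence; Measure: B-scored fluorescence response ratio; Controls: positive and negative controls per plate.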
MrgX1 allo conf – confirmation of human MrgX1 receptor positive allosteric modulators; shares compounds with MrgX1 PAM; MrgX1-HEK293, Fluo-4 calcium fluorescence, FDSS; activation (ratio percentage), % at 10 µM; hit rate 13% among 1,200; AID 602413;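 active = ratio at least 3 SD above the weak peptide control, stable starting fluorescence, no direct agonism earlier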;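 note: compound followed by low BAM8-22 agonist challenge near EC20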
HEK293 Ca flux – MrgX1 antagonist counter-screen hit in parental HEK293 cells | shares compounds with MrgX1 antag | Fluo-4 calcium fluorescence, FDSS | fluorescence ratio F(max-min)/F0 at 10 µM | hit rate 2% among 4,000 | AID 624111;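 active = duplicate-averaged calcium fluorescence ratio at least three times the standard deviation of buffer wells, a nonspecific response in parental cells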
HEK293 Ca counter – counter-screen for MrgX1 allosteric activators: effect in parental HEK293 cells | shares compounds with MrgX1 antag | parental HEK293 calcium flux, Fluo-4 fluorescence ratio; active compounds read high | fluorescence ratio F(max-min)/F0 at 10 µM | hit rate 0.4% among 4,000;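 active = calcium fluorescence ratio, averaged over duplicates, at least 3 SD of the buffer-well ratio, meaning a nonspecific response in receptor-free cells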;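 note: untransfected parental HEK293 lacking MrgX1 used as counterscreen for MrgX1 allosteric activators; fluorescence change taken during the second addition on a kinetic imager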
HEK293 Ca cntr2 – activity in parental HEK293 cells lacking MrgX1 receptor | fluorescence ratio F(max-min)/F0 at 10 µM | shares compounds with MrgX1 antag | Fluo-4 calcium fluorescence (FDSS); active compounds read high | hit rate 8.7% among 4,000 | AID 624115;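 active = calcium fluorescence ratio at least three times the spread of buffer wells, meaning a non-specific response in parental cells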
Starred values were filed as active, the others as inactive; i = inactive; · = not tested or not shown.

SMILES	RGS4 block	MrgX1 antag	RGS4 act	MrgX1 PAM	MrgX1 ag	MrgX1 allo conf	HEK293 Ca flux	HEK293 Ca counter	HEK293 Ca cntr2
COCc1ccc(CN2CCC(N3CCC(C(=O)N4CCCC4)CC3)CC2)o1	i	i	i	8.9*	i	i	i	i	i
COC(=O)[C@]1(CC(C)C)N[C@H](c2ccc(-c3ccc(F)cc3)c(OC)c2)[C@@H]2C(=O)N(C)C(=O)[C@@H]21	i	i	i	i	i	·	·	·	·
O=C(Oc1ccnc2cc(Cl)ccc12)N1CCCCCC1	i	i	i	15*	i	i	i	i	i
CC(C)OCCCNC(=O)c1cc(S(=O)(=O)N2CCc3ccccc32)cn1C	i	i	i	i	i	·	·	·	·
O=C1CC(NCc2ccc(F)cc2)C(=O)N1c1ccccc1 (stereo not drawn)	i	i	i	8.1*	i	i	i	i	i
CCOC(=O)c1c(NC(=O)CN2CCOCC2)sc2c1CCCC2	i	i	i	7.1*	i	i	i	i	i
Cn1nc(C(F)(F)F)c(-c2ccc(Br)cc2)c1NC(=O)c1ccco1	i	i	i	20*	i	i	i	i	i
CC(C(=O)N1CCOCC1)n1cc([N+](=O)[O-])cn1 (stereo not drawn)	i	i	i	i	i	·	·	·	·
O=C(CCCNC(=O)c1ccc(Cl)cc1)NCc1ccccc1F	i	i	i	i	i	·	·	·	·
O=C(NCCCN1CCOCC1)c1cc(-c2cccc(Br)c2)nc2ccccc12	i	i	i	i	i	·	·	·	·
Cc1cnn(-c2cc(Oc3ccccc3)ncn2)c1	i	i	i	8.8*	i	i	i	i	i
Cn1c(=O)n(C)c2cc(C(N)=O)ccc21	i	i	i	15*	i	i	i	i	i
Cc1ccc(C(=O)c2cn[nH]c2-c2cc(Cl)ccc2O)cc1	i	i	i	11*	i	i	i	i	i
Cc1ccc(C(=O)CN2C(=O)NC3(CCCCCC3)C2=O)c(C)c1	i	i	i	i	i	·	·	·	·
O=C(NC1CCCCC1)c1ccc2snnc2c1	i	i	i	i	i	·	·	·	·
CC(=O)NC(Cc1ccc(F)cc1)C(=O)NC1CCN(C(=O)Nc2ccc(F)cc2)CC1 (stereo not drawn)	i	i	i	59*	i	i	i	i	i
O=C(NCc1ccccn1)c1cc(Cl)ccc1OCc1ccccc1	i	i	i	6.9*	i	i	i	i	i
CC1=NNC(=O)C1C(c1ccc(Cl)cc1)C(C#N)C#N (stereo not drawn)	i	i	i	i	i	·	·	·	·
N#Cc1ccsc1NC(=O)CCc1ccccc1	i	i	i	i	i	·	·	·	·
O=C1c2cccc3c([N+](=O)[O-])ccc(c23)C(=O)N1c1ccc(Cl)cn1	i	i	i	i	i	·	·	·	·
CCN1C=C(Cc2ccccc2C)C2=C(C1)C(c1ccccc1C)C(C#N)=C(N)O2 (stereo not drawn)	i	i	i	18*	i	i	i	i	i
O=c1ccc(-c2ccc(S(=O)(=O)Nc3ccc(F)cc3)s2)n[nH]1	i	i	i	i	i	·	·	·	·
COc1ccc(C2=CC(c3c(C)nn(-c4ccccc4)c3Cl)n3nnnc3N2)cc1OC (stereo not drawn)	·	i	·	7*	i	i	i	i	i
NCCCC[C@H]1CN=C(N)N1CCc1cccc2ccccc12	i	i	i	33*	i	i	i	i	i
COCCN1C(=O)/C(=C/c2ccc(N3CCCC3)cc2C)SC1=S	i	i	i	19*	i	i	0.13*	i	48*
SMILES	RGS4 block	MrgX1 antag	RGS4 act	MrgX1 PAM	MrgX1 ag	MrgX1 allo conf	HEK293 Ca flux	HEK293 Ca counter	HEK293 Ca cntr2
CCOc1ccccc1NC(=O)CSc1ccccc1	i	i	i	6.9*	i	i	i	i	i
COc1ccc(C(=O)NC2CC2)cc1OC1CCN(Cc2cc(C)cc(C)c2)CC1	i	i	i	i	i	·	·	·	·
O=C(NCc1ccc(Cl)cc1)c1n[nH]c([N+](=O)[O-])c1Cl	i	i	i	i	i	·	·	·	·
CC(C)c1ccc2c(c1)[C@H]1OCC[C@H]1[C@@H](c1cccs1)N2	i	i	i	8.3*	i	3.3%*	i	i	i
O=C(NC1CCS(=O)(=O)C1)c1cccc(S(=O)(=O)N2CCCC2)c1 (stereo not drawn)	i	i	i	i	i	·	·	·	·
CN(C)C(=O)COc1ncnc2scc(-c3ccc(F)cc3)c12	i	i	i	8.2*	i	35%*	i	i	i
O=C(O)c1ccc(N=Nc2c(O)[nH]c3ccccc23)cc1	i	i	i	i	i	·	·	·	·
Cc1ccc(NC2=NCC(=O)N2CCc2ccccc2)cc1C	i	i	i	i	i	·	·	·	·
N#CCSc1nnc(COc2ccc3ccccc3c2)o1	i	i	i	25*	i	i	i	i	i
c1ccc(-c2nc3nc4ccccc4nc3n2CC2CCCO2)cc1 (stereo not drawn)	i	i	i	7*	i	i	i	i	i
O=C1NN(c2ccccc2)C(=O)/C1=C/c1ccc(-c2ccc(C(=O)O)cc2)o1	i	i	i	i	i	·	·	·	·
COc1ccccc1-n1cnnc1SCC(=O)c1cc(C)n(Cc2cccs2)c1C	i	i	i	i	i	·	·	·	·
COc1ccc(C(=O)NC2CC2)cc1OC1CCN(Cc2ccccc2F)CC1	i	i	i	i	i	·	·	·	·
Nc1ccc(C(=O)O)c(O)c1	i	i	i	i	i	·	·	·	·
COc1cccc(CC(=O)Nc2ccccc2N2CCCC2)c1	i	i	i	9.4*	i	i	i	i	i
